Experimental data of several laboratories.
Lines come from different studies, so protocols differ. pEC50: −log10 of the molar value.
Read-out: cell growth or viability

COc1ccc2/c(=N/c3ccccc3NC(=O)[C@@H](N)CO)cc(-c3ccc4c(c3)OCCO4)oc2c1  inhibition (MCF7; CCK-8; 1 µM): 8.55%
O=C(Nc1ccc(Cl)cc1)Nc1cccc(-c2cn(Cc3cccc(Cl)c3)nn2)c1  viability (MCF7; CCK-8; 50 µM, 48 h): 92.3%
Cc1ccccc1Cn1cc(-c2cccc(NC(=O)Nc3ccc(F)cc3)c2)nn1  viability (MCF7; CCK-8; 50 µM, 48 h): 100%
NCCC(=O)Nc1ccccc1/N=c1\cc(-c2ccc3nc(N)oc3c2)oc2ccccc12  inhibition (MCF7; CCK-8; 1 µM): 46%
O=C(NCc1cn(Cc2ccc(Cl)cc2)nn1)Nc1ccccc1Br  viability (MCF7; CCK-8; 50 µM, 72 h): 88.6%
O=C(C[C@@H](C(F)F)n1ccc(F)n1)N1CCC(O)(Cn2cnc3c(cnn3-c3ccc(F)cc3)c2=O)CC1  viability (CAPAN-1; SRB; 9.145 nM, 5 days): 94.6%
O=C(Nc1ccc(Cl)cc1)Nc1cccc(-c2cn(Cc3cccc(Br)c3)nn2)c1  viability (MCF7; CCK-8; 50 µM, 72 h): 72.8%
COc1ccc2/c(=N/c3ccccc3NC(=O)[C@H](C)N)cc(-c3ccc4c(c3)OCCO4)oc2c1  inhibition (MCF7; CCK-8; 1 µM): 8.55%
COc1ccc(NC(=O)Nc2cccc(-c3cn(Cc4ccc(Cl)cc4)nn3)c2)cc1  viability (MCF7; CCK-8; 50 µM, 72 h): 104%
O=C(Nc1ccc(Cl)cc1)Nc1ccc(-c2cn(Cc3ccc(Cl)cc3)nn2)cc1  viability (MCF7; CCK-8; 50 µM, 48 h): 94.6%
COc1ccc2/c(=N/c3ccccc3NC(=O)CN)cc(-c3ccc4c(c3)OCCO4)oc2c1  inhibition (MCF7; CCK-8; 1 µM): 9.77%
O=C(Nc1ccc(Cl)cc1)Nc1ccc(-c2cn(Cc3ccc(Br)cc3)nn2)cc1  viability (MCF7; CCK-8; 50 µM, 48 h): 93.7%
CC(C)(C)c1cc(NC(=O)Nc2ccc(-c3cn4c(n3)sc3cc(OCCN5CCOCC5)ccc34)cc2)no1  GI50 (NOMO-1; 72 h): > 10000 nM
O=C(Nc1ccc(-c2cn(Cc3ccc(Cl)cc3)nn2)cc1)Nc1ccccc1Br  viability (MCF7; CCK-8; 50 µM, 48 h): 99.3%
COc1ccc2oc(-c3ccc4nc(N)oc4c3)c/c(=N\c3ccccc3NC(=O)CCN)c2c1  inhibition (MCF7; CCK-8; 1 µM): 15%
COc1ccc(NC(=O)Nc2ccc(-c3cn(Cc4ccc(Cl)cc4)nn3)cc2)cc1  viability (MCF7; CCK-8; 50 µM, 72 h): 99%
C[C@H](Nc1ccc2c(c1)OCCn1cc(N3C(=O)OC[C@H]3C(F)F)nc1-2)C(N)=O  pEC50 (HCC1954; ATP luminescence; 5 days): 6.81
CC(C)(C)[C@H](N)C(=O)Nc1ccccc1/N=c1\cc(-c2ccc3c(c2)OCO3)oc2ccccc12  inhibition (MCF7; CCK-8; 1 µM): 21.3%
CN(C)CCNC(=O)c1ccc(-c2nc3ccc4[nH]ncc4c3c3c2CCCC3)c(F)c1  GI50 (NOMO-1; 72 h): 3080 nM
O=C(Nc1ccccc1/N=c1\cc(-c2ccc3c(c2)OCCO3)oc2cc(F)ccc12)N1CCOCC1  inhibition (MCF7; CCK-8; 1 µM): 16.7%
COc1ccc(NC(=O)Nc2ccc(-c3cn(Cc4ccc(Br)cc4)nn3)cc2)cc1  viability (MCF7; CCK-8; 50 µM, 48 h): 98.4%
Cc1n[nH]c2ccc3nc(-c4ccc(C(=O)NCCN(C)C)cc4)c4c(c3c12)CCCCC4  GI50 (NOMO-1; 72 h): 3080 nM
COc1ccc(NC(=O)Nc2ccc(-c3cn(Cc4ccc(C)cc4)nn3)cc2)cc1  viability (MCF7; CCK-8; 50 µM, 48 h): 81.1%
O=C(NCc1cn(Cc2ccc(Cl)cc2)nn1)Nc1ccc(Cl)cc1  viability (MCF7; CCK-8; 50 µM, 48 h): 80.8%
CN(C)CCNC(=O)c1ccc(-c2nc3ccc4[nH]ncc4c3c3c2CCCCC3)c(F)c1  GI50 (NOMO-1; 72 h): 1330 nM
COc1ccc(NC(=O)Nc2ccc(-c3cn(Cc4cccc(Cl)c4)nn3)cc2)cc1  viability (MCF7; CCK-8; 50 µM, 72 h): 98.2%
C[C@H](N)C(=O)Nc1ccccc1/N=c1\cc(-c2ccc3c(c2)OCCO3)oc2cc(F)ccc12  inhibition (MCF7; CCK-8; 1 µM): 3.33%
Cc1n[nH]c2ccc3nc(-c4ccc(C(=O)NCCN(C)C)cc4F)c4c(c3c12)CCCCC4  GI50 (NOMO-1; 72 h): 2730 nM
